Screening data deposited in PubChem by several laboratories.
PP5 inh: inhibitors of human protein phosphatase 5 (PP5); AID 1987; 320,000 tested, 0.18% active; purified PP5c, OMFP substrate fluorescence; P53041; inhibition, % at 6.7 µM;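 active = inhibition above the campaign's mean inhibition across all tested compounds plus 3 SD, cut at about 9.5% in these data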;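 also: 0% = DMSO only and 100% = 100 µM cantharidin control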
LMPTP inh: LMPTP (human) inhibition. P24666. recombinant LMPTP-A, OMFP fluorogenic substrate, fluorescence intensity. 360,000 tested, 0.22% active. AID 651560. inhibition, % at 20 µM;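 active = compounds that cut the enzyme signal by at least half of the control window in the single-dose screen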;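 also: plate controls were DMSO wells with enzyme plus substrate for no effect and substrate without enzyme for full effect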
Target sequence (P24666 whole entry, looked up): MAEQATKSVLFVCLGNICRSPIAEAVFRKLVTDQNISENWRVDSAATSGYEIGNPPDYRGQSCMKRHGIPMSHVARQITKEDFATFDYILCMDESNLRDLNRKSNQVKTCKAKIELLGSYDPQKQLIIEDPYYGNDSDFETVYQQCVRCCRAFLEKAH
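Assay system: LMPTP-A, protein tyrosine phosphatase of low molecular weight / Medium: pH 6.0 Bis-Tris buffer with DTT and Triton X-100 / Schedule: 50 min enzyme reaction at room temperature, protected from light / Measured by: endpoint fluorescence intensity from OMFP dephosphorylation / Read-out basis: % inhibition relative to no-enzyme and uninhibited control wells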
Scp1 inh: inhibitors of human Scp-1 phosphatase; Recombinant Scp1, phosphopeptide, malachite green phosphate absorbance; inhibition, % at 20 µM; AID 493091; 340,000 tested, 0.88% active; Q9GZU7;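 active = inhibition above about 50% at 20 µM, limit read from the data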;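 also: plate controls were DMSO wells with enzyme for no effect and wells lacking enzyme for full effect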
Target sequence (Q9GZU7 76-261 limits assumed): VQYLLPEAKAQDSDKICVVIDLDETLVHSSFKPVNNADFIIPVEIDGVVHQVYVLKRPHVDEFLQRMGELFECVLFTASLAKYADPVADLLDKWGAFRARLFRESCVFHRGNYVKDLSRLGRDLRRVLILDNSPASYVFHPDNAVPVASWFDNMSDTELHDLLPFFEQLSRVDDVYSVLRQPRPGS
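System: SCP-1 catalytic domain; Reagent: Phospho 17-mer peptide substrate; Doses: one concentration, 20 µM, with 1.0% DMSO; Incubation: 45 min room-temperature reaction, 5 min colour, 30 min stabiliser; Signal: Phosphate-binding colour reagent, absorbance read at 630 nm.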
PP1 counter: blocks human PP1-alpha phosphatase, a PP5 counter-screen | inhibition, % at 6.7 µM | 320,000 tested, 0.9% active | purified PP1alpha, OMFP fluorescence | P62136;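 active = inhibition above the mean inhibition of all tested compounds plus 3 SD, computed separately for each screening campaign, cut at about 15% in these data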
STEP inh: inhibitors of human striatal-enriched phosphatase STEP; P54829; recombinant STEP, OMFP fluorogenic substrate, fluorescence; inhibition, % at 20 µM; 360,000 tested, 0.25% active; AID 588621;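 active = inhibition at 20 µM, scaled per plate between control wells, above about 37%, limit read from the data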;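 also: 0% = DMSO with enzyme and substrate and 100% = substrate only without enzyme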
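Also added – OMFP at 25 µM · Test system – STEP tyrosine phosphatase · Technique – FITC-channel fluorescence of OMFP product · Schedule – 20 min at room temperature, dark · Evaluation – control-normalized % inhibition with plate pattern correction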
PP1 inh confirm: human PP1 phosphatase inhibition, confirmation | inhibition, % at 6.7 µM | 1,900 tested, 52% active | AID 2358 | shares compounds with PP1 counter | purified PP1alpha, OMFP substrate fluorescence;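 active = mean PP1 inhibition above a set limit taken from the earlier primary screen, cut at about 15% in these data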
PP5 counter: PP5 phosphatase inhibition, counter-screen for PP1 inhibitors | shares compounds with PP1 counter | purified PP5c, OMFP fluorescence | inhibition, % at 6.7 µM | 1,900 tested, 4% active;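 active = mean PP5 inhibition over triplicate wells above about 9.5% taken from the earlier PP1 screen, limit read from the data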
Numbers without * were called inactive; · = no result given. A selection: hits, their analogues and other compounds. The true share with any hit is near 1.9%.

SMILES	PP5 inh	LMPTP inh	Scp1 inh	PP1 counter	STEP inh	PP1 inh confirm	PP5 counter
COc1ccc(NC(=O)Cc2csc(NC(=O)Nc3ccccc3OC)n2)cc1	·	1	·	·	0	·	·
CCOc1ccc(/C=C2\SC(=S)N(CCC(=O)N(CCO)c3ccccc3)C2=O)cc1	5	4	-5	22*	2	8	4
S=c1[nH]nc(-c2cc(-c3ccccc3)n[nH]2)n1/N=C/c1c(Cl)cccc1Cl	9.6*	30	4	18*	0	27*	-2
COc1cccc(-n2nnc3c(=O)n(Cc4cccc(F)c4)cnc32)c1	-1	1	-10	4	0	·	·
O=C(COC(=O)CC1CCCC1)Nc1ccc(Cl)cn1	1	0	-4	-3	-1	·	·
CC1(O)C(=O)C=C2C=C(c3ccc(C#N)cc3)OC=C2C1=O (stereo not drawn)	1	·	·	35*	·	21*	-3
CCCCCCOc1ccc(/C(C)=N/NC2=NCCN2)cc1[N+](=O)[O-]	3	-2	1	20*	9	9	2
Cc1ccc2[nH]c(CSc3ccccc3)cc(=O)c2c1	1	-1	-9	-2	-2	·	·
CC(=O)Oc1ccc(/C=C(\NC(=O)c2ccco2)C(=O)Nc2ccc(C(C)=O)cc2)cc1	2	1	-10	4	-1	·	·
O=C1CCCN1c1ccc(C(=O)N(Cc2nnc(-c3ccc(Cl)cc3)o2)C2CC2)cc1	2	-1	-6	18*	4	-3	-5
O=C(O)CSc1nnc(COc2ccc(Br)cc2)n1-c1ccccc1	2	0	-5	31*	-2	3	2
Cc1ccccc1OCC(=O)NNC(=O)Nc1ccccc1	-1	2	-13	-2	-2	·	·
Cc1ccc(NC(=O)N2CCCCCC2)cc1	2	0	-8	-2	0	·	·
COc1ccc(NC(=S)N(CCCN2CCN(C)CC2)Cc2cccs2)cc1	-1	-7	-5	3	-3	·	·
CC1CCc2c(sc3nc(CN4CCOCC4)nc(N4CCc5ccccc5C4)c23)C1 (stereo not drawn)	4	2	-3	21*	4	10	-4
C#CCn1c(=NC(=O)c2ccc(S(=O)(=O)N3CCc4ccccc4C3)cc2)sc2cc(S(N)(=O)=O)ccc21	-1	1	-7	26*	1	28*	-4
COc1ccc(-c2c[n+]3c4n2CCCCC4=C(c2ccc(Br)cc2)C3)cc1	2	9	12	33*	6	-11	-1
COCCCN=C1NN=C(c2cc(C)n(-c3ccccc3)c2C)CS1	4	2	1	9	4	·	·
O=C(O)c1ccc(-n2c(-c3cc(C4CC4)[nH]n3)n[nH]c2=S)cc1	-1	-2	1	-4	3	·	·
CCCCN(C)S(=O)(=O)c1ccc(C(=O)Nc2nnc(-c3cccs3)o2)cc1	5	·	·	33*	·	20*	0
O=c1[nH]c(NNC(=S)NC2CCCCC2)nc2c1C1(CCCC1)Cc1ccccc1-2	1	0	-9	19*	-1	0	-3
CN(c1ccccc1)S(=O)(=O)c1ccc(C(=O)Nc2nnc(C3CC3)o2)cc1	0	0	-1	22*	1	19*	0
NC(=O)c1sc2nc3c(c(-c4ccco4)c2c1N)CCC3	2	2	0	0	5	·	·
CCOc1ccc(S(=O)(=O)NCCCN2CCOCC2)cc1	3	-4	-5	23*	-4	-4	-7
Cc1noc(NS(=O)(=O)c2ccc(NC(=O)C(Cl)(Cl)Cl)cc2)c1C	3	-3	-5	5	0	·	·
SMILES	PP5 inh	LMPTP inh	Scp1 inh	PP1 counter	STEP inh	PP1 inh confirm	PP5 counter
O=C(Nc1ccccc1Oc1cccnc1)C1CCCN(Cc2ccc(F)cc2)C1 (stereo not drawn)	0	-1	-8	50*	-1	-2	-3
Cc1ccc(C(=O)c2oc3nc(C)cc(C)c3c2N)cc1	3	1	-10	21*	2	-4	-7
Cc1ccc2nc(SCC(=O)c3c(N)n(C)c(=O)n(C)c3=O)[nH]c2c1	-1	2	4	-7	2	·	·
COc1cccc(C2C3=C(N=c4s/c(=C\c5ccc(OCC(=O)O)cc5)c(=O)n42)c2ccccc2CC3)c1 (stereo not drawn)	2	·	-3	23*	·	7	-2
O=C(Nc1nccs1)c1cc2c(s1)-c1ccccc1OC2	-1	1	-3	23*	0	26*	-4
CCOC(=O)N1CCN(CC(O)COc2ccccc2C(C)C)CC1 (stereo not drawn)	4	0	-8	-2	-1	·	·
O=c1c(Cl)c(Cl)cnn1-c1ccccc1	·	-1	-4	·	3	·	·
COc1ccc(Cl)cc1/C=C/c1ccc2cccc(O)c2n1	2	4	5	18*	2	16*	-3
COC(=O)CCC(=O)OC1(C)C(=O)C2=CN(Cc3ccc(OC)cc3)C(c3ccc(OC)cc3)=CC2=C(Br)C1=O (stereo not drawn)	4	4	-8	9	6	·	·
COC/C=C/C1=CC2=CC(=O)C(C)(OC(=O)c3cnc4ccccc4n3)C(=O)C2=CN1Cc1ccccc1 (stereo not drawn)	3	21	3	23*	1	5	15*
CCOC(=O)C1=C(O)C(=O)N(c2ccc(S(N)(=O)=O)cc2)C1c1ccc(Cl)cc1 (stereo not drawn)	2	0	-15	12	2	·	·
COc1cc(CNCC(C)C)c(Br)cc1OCC(=O)NCc1ccccc1	1	-2	-40	1	0	·	·
COc1ccccc1Nc1nnc(SCC(=O)Nc2cc(C)on2)s1	2	1	-10	19*	-1	12	-4
CCC(=O)OC1(C)C(=O)C=C2C=C(c3ccc(C#N)cc3)OC=C2C1=O (stereo not drawn)	1	0	-14	9	0	·	·
CCOc1ccc(-c2cc(C(=O)NCCCn3ccnc3)c3cc(Br)ccc3n2)cc1	4	9	-9	21*	12	6	1
COC(=O)c1ccc2c(c1)C(C)(C)C(/C=C/c1ccccc1O)=[N+]2C	5	6	99*	19*	-6	13	-4
CC(C)C[C@H](NC(=O)c1nc[nH]c1C(=O)NCCCCCNC(=O)OC(C)(C)C)C(=O)OC(C)(C)C	9.9*	4	-11	16*	-2	6	5
C=CCOC(=O)C(=O)/C=C/c1ccc2c(c1)Cc1ccccc1-2	2	1	-11	21*	0	18*	0
Cc1[nH]c2ccccc2c1N=Nc1ccc(F)cc1	4	2	9	0	-2	·	·
CCCOc1ccc(C2C(C(=O)c3cc4ccccc4o3)=C(O)C(=O)N2c2cc(C)on2)cc1 (stereo not drawn)	1	44	-13	27*	10	34*	2
